NPY1 pot ag: potentiates or activates human NPY-Y1 receptor; NPY-Y1 expressing cells, potentiator/agonist activation; activation, % at 3.6 µM; 220,000 compounds, 0.37% hits; P25929; in the data active means activation above about 33%, passing the limit was not always enough;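 further: cells stimulated with NPY at EC10 then isoproterenol at EC100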
Target sequence (P25929 whole entry, looked up): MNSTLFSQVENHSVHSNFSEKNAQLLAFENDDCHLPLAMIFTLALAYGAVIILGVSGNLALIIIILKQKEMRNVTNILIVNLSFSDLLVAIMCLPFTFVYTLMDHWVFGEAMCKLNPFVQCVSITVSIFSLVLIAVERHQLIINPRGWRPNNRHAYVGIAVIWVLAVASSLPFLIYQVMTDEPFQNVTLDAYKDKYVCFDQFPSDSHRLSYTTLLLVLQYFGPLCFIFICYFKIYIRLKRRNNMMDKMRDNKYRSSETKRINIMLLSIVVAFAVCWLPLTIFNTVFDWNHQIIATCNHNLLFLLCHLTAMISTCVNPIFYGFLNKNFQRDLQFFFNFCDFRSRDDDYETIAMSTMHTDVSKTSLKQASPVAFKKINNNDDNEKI
NPY2 pot ag: potentiators or agonists of human neuropeptide Y receptor Y2; activation, % at 3.6 µM; 220,000 compounds, 0.45% hits; cells expressing NPY-Y2, potentiator/agonist read-out; AID 1359; in the data active means activation above about 27%;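 further: cells stimulated with NPY near EC25 plus isoproterenol at EC100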
NPY-Y1 antag: blocks the human neuropeptide Y Y1 receptor; HEK293-CNG Y1 cells, membrane potential fluorescence; NPY at EC95, then isoproterenol; inhibition, % at 3.6 µM; 200,000 compounds, 1% hits; AID 1040;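 active means inhibition above the campaign mean inhibition of all tested compounds plus 3 SD, cut at about 20% in these data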
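Material: HEK293 Y1/CNG channel cell line; also added: NPY (25 nM), isoproterenol (1 µM), Ro 20-1724 (25 µM); doses: one concentration, 3.6 µM, in 0.4% DMSO; schedule: compound incubation 1 h at room temperature, readout 45 min post-stimulation; technique: membrane potential fluorescence; measure: fluorescence ratio normalized to % inhibition between controls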
NPY Y2 blocker: antagonists of human neuropeptide Y receptor Y2. P49146. NPY-Y2 expressing cells, antagonist mode. inhibition, % at 2.7 µM. 140,000 compounds, 0.99% hits. AID 793; in the data active means inhibition above about 17%
Hits are given with their value. Most compounds without a hit are left out; they make up all but 1.8% or so of the library.

For CCOC(=O)CSc1nc2ccccc2c(=O)n1CC the results were NPY1 pot ag inactive, NPY2 pot ag inactive, NPY-Y1 antag inactive and NPY Y2 blocker inactive.
`CCN(CC)S(=O)(=O)c1cccc(-c2nnc(SCCOc3ccccc3C)o2)c1` gave NPY1 pot ag inactive, NPY2 pot ag inactive, NPY-Y1 antag 20 and NPY Y2 blocker 26.
O=c1[nH][nH]c(C(F)(F)F)c1C=NCc1cccc(Cl)c1 was read as NPY1 pot ag inactive, NPY2 pot ag inactive, NPY-Y1 antag inactive and NPY Y2 blocker inactive.
Screening CCN(CC)S(=O)(=O)c1cccc(-c2nnc(SCC(=O)c3cc(C)n(C)c3C)o2)c1 returned NPY1 pot ag inactive, NPY2 pot ag inactive, NPY-Y1 antag inactive and NPY Y2 blocker inactive.
For CC(C)OC(=O)/C(=C\c1ccc2c(c1)c1ccccc1n2C)NC(=O)c1ccccc1 the results were NPY1 pot ag inactive, NPY2 pot ag inactive, NPY-Y1 antag 23 and NPY Y2 blocker inactive.
For Nc1c2nc(-c3ccccc3Cl)[nH]c(=O)c2nc(=O)n1-c1ccccc1 the results were NPY1 pot ag inactive and NPY2 pot ag inactive.
C=C1CC(C)OC(c2ccccc2OCC(O)CN2CCCCC2)C1 (stereo unspecified) was read as NPY1 pot ag 75, NPY2 pot ag 70, NPY-Y1 antag inactive and NPY Y2 blocker inactive.
Screening O=[N+]([O-])c1ccc(/C=N/NC2=NS(=O)(=O)c3ccccc32)cc1 returned NPY1 pot ag inactive, NPY2 pot ag inactive and NPY-Y1 antag inactive.
For Fc1ccc(C(c2nnnn2C2CCCC2)N(Cc2ccco2)CC2CCCO2)cc1 (stereo unspecified) the results were NPY1 pot ag inactive, NPY2 pot ag inactive, NPY-Y1 antag 32 and NPY Y2 blocker 43.
C=CCc1ccccc1OCC(O)CN(CC)CC (stereo unspecified) was read as NPY1 pot ag 103, NPY2 pot ag 89, NPY-Y1 antag inactive and NPY Y2 blocker inactive.
For CC(C)[C@H](NC(=O)c1ccco1)C(=O)OCC(=O)NC12CC3CC(CC(C3)C1)C2 the results were NPY1 pot ag inactive, NPY2 pot ag inactive and NPY-Y1 antag inactive.
For CCCC(c1nnnn1Cc1ccc(F)cc1)N1CCN(C2CCCCC2)CC1 (stereo unspecified) the results were NPY1 pot ag inactive, NPY2 pot ag inactive, NPY-Y1 antag 23 and NPY Y2 blocker 31.
CC(C)(C)n1nnnc1C(c1ccc(C(F)(F)F)cc1)N(Cc1ccc(F)cc1)Cc1ccco1 (stereo unspecified) was read as NPY1 pot ag inactive, NPY2 pot ag inactive, NPY-Y1 antag 32 and NPY Y2 blocker 26.
`Nc1cc(OC(=O)c2cccs2)nn1S(=O)(=O)c1ccc(F)cc1` gave NPY1 pot ag inactive, NPY2 pot ag inactive, NPY-Y1 antag inactive and NPY Y2 blocker inactive.
CC(C)(C)n1nnnc1CN(Cc1cccnc1)Cc1ccccc1Cl was read as NPY1 pot ag inactive, NPY2 pot ag inactive, NPY-Y1 antag inactive and NPY Y2 blocker inactive.
Cc1ccnc(NC(=O)COc2ccc3oc4c(c3c2)CCCC4)c1 was read as NPY1 pot ag inactive, NPY2 pot ag inactive, NPY-Y1 antag 21 and NPY Y2 blocker inactive.
Screening COc1ccc(S(=O)(=O)N2CCOCC2)cc1NC(=O)CN1CCC(Cc2ccccc2)CC1 returned NPY1 pot ag inactive, NPY2 pot ag inactive, NPY-Y1 antag 40 and NPY Y2 blocker 32.
COc1ccc(OCC(=O)N2CCN(c3cccc(Cl)c3)CC2)cc1 was read as NPY1 pot ag inactive, NPY2 pot ag inactive, NPY-Y1 antag inactive and NPY Y2 blocker inactive.
For O=C(Nc1nc2ccccc2s1)C1CCN(S(=O)(=O)c2cc([N+](=O)[O-])ccc2Cl)CC1 the results were NPY1 pot ag 80 and NPY2 pot ag 82.
For CC(=O)Nc1ccc(S(=O)(=O)N2CCN(S(=O)(=O)N3CCCCC3)CC2)cc1 the results were NPY1 pot ag inactive, NPY2 pot ag inactive and NPY-Y1 antag inactive.
N#Cc1c(NC(=O)CSc2ccccn2)oc(-c2ccccc2)c1-c1ccccc1 was read as NPY1 pot ag inactive, NPY2 pot ag inactive, NPY-Y1 antag 38 and NPY Y2 blocker 21.
Screening COc1ccc(-c2nc(N)nc(C(F)(F)F)c2-c2cscn2)c(O)c1 returned NPY1 pot ag inactive and NPY2 pot ag inactive.
For COc1ccc(OC)c(NC(=O)COC(=O)c2c3c(nc4ccccc24)CCCC3)c1 the results were NPY1 pot ag inactive, NPY2 pot ag inactive, NPY-Y1 antag inactive and NPY Y2 blocker inactive.
CCC(=O)Nc1ccc(-c2cc3ccccc3oc2=O)cc1 was read as NPY1 pot ag inactive, NPY2 pot ag inactive and NPY-Y1 antag inactive.
`CCN(CC)S(=O)(=O)c1cccc(-c2nnc(SCCOc3ccc(Cl)cc3)o2)c1` gave NPY1 pot ag inactive, NPY2 pot ag inactive, NPY-Y1 antag 32 and NPY Y2 blocker 29.
Screening COC(=O)CN1C(c2ccccc2)=Nc2ccc(Cl)cc2C1c1ccccc1 (stereo unspecified) returned NPY1 pot ag inactive, NPY2 pot ag inactive, NPY-Y1 antag 27 and NPY Y2 blocker 22.
Clc1ccc(-c2csc3ncnc(NCCN4CCOCC4)c23)cc1 was read as NPY1 pot ag inactive, NPY2 pot ag inactive, NPY-Y1 antag inactive and NPY Y2 blocker inactive.
For CC1CCCc2sc3nc(N4CCN(CCO)CC4)n4ncnc4c3c21 (stereo unspecified) the results were NPY1 pot ag inactive, NPY2 pot ag inactive, NPY-Y1 antag 40 and NPY Y2 blocker 25.
Screening CCOC(=O)CSc1nc2cc(S(=O)(=O)Nc3ccccc3OC)ccc2o1 returned NPY1 pot ag 70, NPY2 pot ag 45, NPY-Y1 antag inactive and NPY Y2 blocker inactive.
`N=c1c2c(-c3ccccc3)c(-c3ccccc3)n(Cc3ccco3)c2ncn1Cc1ccco1` gave NPY1 pot ag inactive, NPY2 pot ag inactive, NPY-Y1 antag 22 and NPY Y2 blocker 32.
For COP(=O)(OC)C(Nc1ccc([N+](=O)[O-])cc1)c1ccccc1 (stereo unspecified) the results were NPY1 pot ag inactive and NPY2 pot ag inactive.
Screening O=C(CSc1nnc(SCc2ccc(Cl)cc2)s1)N/N=C/c1ccc(C(=O)O)cc1 returned NPY1 pot ag inactive and NPY2 pot ag inactive.
For Cn1c(=N)n(CC(O)c2cccc3ccccc23)c2ccccc21 (stereo unspecified) the results were NPY1 pot ag inactive, NPY2 pot ag inactive, NPY-Y1 antag 34 and NPY Y2 blocker 24.
For O=C1N(Cc2cccc(Cl)c2)C[C@@H]2C[C@@H](c3cccn3-c3ccccn3)N3CCC[C@@]123 the results were NPY1 pot ag inactive, NPY2 pot ag inactive and NPY-Y1 antag inactive.
Screening CC(C)C(c1nnnn1Cc1ccco1)N1CCN(C2CCCC2)CC1 (stereo unspecified) returned NPY1 pot ag inactive, NPY2 pot ag inactive, NPY-Y1 antag inactive and NPY Y2 blocker inactive.
For O=C(CN1CCOCC1)Nc1ccccc1-c1ccccc1 the results were NPY1 pot ag inactive, NPY2 pot ag inactive, NPY-Y1 antag inactive and NPY Y2 blocker inactive.
Screening COC(/C=C/Nc1ccc(Cl)cc1)=C(C#N)C#N returned NPY1 pot ag inactive, NPY2 pot ag inactive and NPY-Y1 antag inactive.
COC(=O)c1ccccc1NC(=O)COC(=O)c1ccccc1N=Nc1ccc(N(C)C)cc1 was read as NPY1 pot ag inactive, NPY2 pot ag inactive, NPY-Y1 antag inactive and NPY Y2 blocker inactive.
